The results in this text go back to ChEMBL document CHEMBL1130288, “(3R)-N-(1-(tert-butylcarbonylmethyl)-2,3-dihydro-2-oxo-5-(2-pyridyl)-1H-1,4-benzodiazepin-3-yl)-N'-(3-(methylamino)phenyl)urea (YF476): a potent and orally active gastrin/CCK-B antagonist” (J Med Chem, 1997).

The Inhibition is the drop in the measured response relative to a control, in per cent. For orientation: IC50 means the concentration at which inhibition is half-maximal. The low end stands for higher potency, the high end for lower potency. As usually defined, the ED50 is the dose at which the effect has come halfway, by size or by number of responders. Low values mean an effect at a small dose, high ones a need for a large dose. The term inhibition in vivo denotes how much of the control response was suppressed. Lower therefore signals a weak effect.

Experiment [1] has as its system Rattus norvegicus. Put plainly: Inhibition of pentagastrin-induced gastric acid secretion in anathesized rats at 0.1 uM/Kg upon intravenous administration. In kind it is functional, Stomach. The procedure, abridged:
(§1)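 Anesthetized rats, pylorus-ligated with duodenal cannula. Stomach perfused with saline (pH 7.0) at 3 mL/min. Acid output by continuous pH-stat titration with 25 mM NaOH to pH 7.0, per 10 min. Pentagastrin infused iv via femoral vein. Compound in polyethylene glycol 300 given iv 1 h after pentagastrin start. ED50 is the dose reducing acid to 50% of maximum.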

Experiment [2] has as its target Cholecystokinin receptor (Rattus norvegicus) (UniProt P30551+P30553). As to the kind of experiment: Ratio of inhibitory concentration; CCK-A receptor to CCK-B receptor. In kind it is protein assay.
For experiment [3], the target named is T1, Gastrin/cholecystokinin type B receptor (Rattus norvegicus, UniProt P30553).
T1 sequence (P30553 whole entry): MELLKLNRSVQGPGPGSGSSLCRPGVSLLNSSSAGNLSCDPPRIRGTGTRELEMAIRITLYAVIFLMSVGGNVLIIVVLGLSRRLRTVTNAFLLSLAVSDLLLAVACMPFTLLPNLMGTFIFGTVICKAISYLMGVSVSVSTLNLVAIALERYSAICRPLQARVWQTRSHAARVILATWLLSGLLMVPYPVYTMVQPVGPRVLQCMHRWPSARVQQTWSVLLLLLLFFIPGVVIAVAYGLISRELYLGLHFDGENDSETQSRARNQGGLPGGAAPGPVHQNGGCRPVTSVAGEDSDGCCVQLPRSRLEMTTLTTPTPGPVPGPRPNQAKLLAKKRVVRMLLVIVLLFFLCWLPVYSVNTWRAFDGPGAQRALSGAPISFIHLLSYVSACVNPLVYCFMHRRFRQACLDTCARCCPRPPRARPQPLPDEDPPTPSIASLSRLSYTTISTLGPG
As to the kind of experiment: Inhibitory concentration against radioligand [125I]CCK-8 binding to gastrin/Cholecystokinin type B receptor from rat brain. An outline of the steps: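 SD rat whole-brain membranes prepared by sucrose homogenisation, differential centrifugation and Triton X-100 wash. Incubated 120 min at 25 °C with [125I]BH-CCK-8 and compound (in DMSO) in 10 mM HEPES pH 6.5 with NaCl, MgCl2, EDTA, bacitracin. Filtration, γ-counting. Nonspecific binding with […] CCK-8. IC50 is the concentration giving 50% inhibition of specific binding.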

For experiment [4], the target named is T2, Cholecystokinin receptor type A (Rattus norvegicus, UniProt P30551).
T2 sequence (P30551 whole entry): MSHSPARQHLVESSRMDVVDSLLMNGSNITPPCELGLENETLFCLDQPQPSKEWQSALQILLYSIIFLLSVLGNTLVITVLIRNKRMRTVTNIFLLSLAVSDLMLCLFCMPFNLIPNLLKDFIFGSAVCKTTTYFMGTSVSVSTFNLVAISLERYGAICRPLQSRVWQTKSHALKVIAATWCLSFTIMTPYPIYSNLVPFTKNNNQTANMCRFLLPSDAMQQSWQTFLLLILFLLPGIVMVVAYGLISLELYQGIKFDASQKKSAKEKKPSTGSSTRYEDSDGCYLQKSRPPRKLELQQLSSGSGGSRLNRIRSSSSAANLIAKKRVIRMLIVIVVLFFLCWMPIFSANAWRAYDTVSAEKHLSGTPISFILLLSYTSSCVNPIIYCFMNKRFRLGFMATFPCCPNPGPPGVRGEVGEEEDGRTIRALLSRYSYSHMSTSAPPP
As to the kind of experiment: Inhibitory concentration against radioligand [3 H]L-364,718 binding to gastrin/Cholecystokinin type A receptor from rat pancreas. The procedure, abridged:
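Rat pancreas membranes in 50 mM Tris-HCl pH 7.7 containing BSA, MgCl2, bacitracin and DTT. Incubated 30 min at 37 °C with [3H]L-364,718 and compound (in DMSO). Filtration, scintillation counting. Nonspecific binding with […] L-364,718. IC50 is the concentration inhibiting specific binding by 50%.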

Experiment [5] deals with Rattus norvegicus. Put plainly: Inhibition of pentagastrin-induced gastric acid secretion in anathesized rats upon intravenous administration. The class given is functional. To be noted: Stomach. An outline of the steps:
as §1

Experiment [6] concerns Canis familiaris. Put plainly: Compound at an peroral dose of 1 umol/kg was tested for the inhibition of pentagastrin-induced gastric acid secretion in heidenhain pouch dogs. In kind it is functional. As to conditions: Canis lupus familiaris, Stomach, po. An outline of the steps:
(§2)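 Male beagle dogs with Heidenhain pouch, food withheld 18 h (water free). Pentagastrin 8 µmol/kg/h infused via femoral vein from 3 h before until 6 h after oral dosing. Gastric juice collected every 15 min; acidity by automatic titration with 0.05 N NaOH to pH 7.0. Inhibition relative to values just before dosing.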

Experiment [7] relates to Canis familiaris. Put plainly: Compound at an peroral dose of 3 uM/Kg was tested for the inhibition of pentagastrin-induced gastric acid secretion in heidenhain pouch dogs. In kind it is functional, Canis lupus familiaris, Stomach. The procedure, abridged:
as §2

Experiment [8] has as its system Canis familiaris. As to the kind of experiment: Concentration required to inhibit pentagastrin-induced gastric acid secretion in heidenhain pouch dogs upon peroral administration. As to conditions: Canis lupus familiaris, Stomach, po. In kind it is functional. The procedure, abridged: as §2
Experiment [9] deals with Canis familiaris. As to the kind of experiment: Concentration required to inhibit pentagastrin-induced gastric acid secretion in heidenhain pouch dogs upon intravenous administration. The class given is functional. As to conditions: Canis lupus familiaris, Stomach. The procedure, abridged:
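Male beagle dogs with Heidenhain pouch, fasted 18 h with water allowed. Pentagastrin infused at 8 µmol/kg/h through femoral vein. Compound dissolved in DMF and given iv 3 h after infusion start. Juice collected every 15 min, volume measured, acidity titrated with 0.05 N NaOH to pH 7.0.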

Experiment [10] concerns Rattus norvegicus. As to the kind of experiment: Inhibition of pentagastrin-induced gastric acid secretion in Dawley rats following intravenous administration. In kind it is functional. To be noted: Stomach. An outline of the steps:
as §1

Experiment [11] deals with Rattus norvegicus. Put plainly: Inhibition of pentagastrin-induced gastric acid secretion in anathesized rats at 0.03 uM/Kg upon intravenous administration. In kind it is functional, Stomach. The procedure, abridged:
as §1

The test system of experiment [12] is Canis familiaris. As to the kind of experiment: Compound at an peroral dose of 0.3 uM/Kg was tested for the inhibition of pentagastrin-induced gastric acid secretion in heidenhain pouch dogs. In kind it is functional, Canis lupus familiaris, Stomach. The procedure, abridged: as §2
In experiment [13] the test system is Canis familiaris. Put plainly: Compound at an peroral dose of 0.1 uM/Kg was tested for the inhibition of pentagastrin-induced gastric acid secretion in heidenhain pouch dogs. The class given is functional, Canis lupus familiaris, Stomach. An outline of the steps: as §2
Experiment [14] concerns Canis familiaris. As to the kind of experiment: Compound at an peroral dose of 0.03 uM/Kg was tested for the inhibition of pentagastrin-induced gastric acid secretion in heidenhain pouch dogs. In kind it is functional, Canis lupus familiaris, Stomach. The procedure, abridged:
as §2

The structures appear in SMILES notation.

Consider `CC(C)(C)C(=O)CN1C(=O)C(NC(=O)Nc2cccc(C(=O)O)c2)N=C(c2ccccc2)c2ccccc21` (configuration not stated), for which the Inhibition in the experiment on Rattus norvegicus [1] is 56%. Also, the Ratio in experiment [2] was 626. For the same compound, the IC50 in experiment [3] turned out to be 3.29 nM; in [4], 2060 nM.
The matching figures for `CC(C)(C)C(=O)CN1C(=O)[C@H](NC(=O)Nc2cccc(N3CCCC3)c2)N=C(c2ccccc2)c2ccccc21`: 79%, 923, 0.17 nM and 157 nM.
In turn, `CC(C)(C)C(=O)CN1C(=O)C(NC(=O)Nc2cccc(NC=O)c2)N=C(c2ccccc2)c2ccccc21` (configuration not stated) showed an Inhibition in the experiment with Rattus norvegicus [1] of 74%. In addition, the Ratio in experiment [2] was determined as 951. Also, the figures for the 50% inhibitory concentration (IC50) in experiment [3] and in experiment [4] were 0.59 nM and 561 nM, respectively.
`Cc1cccc(NC(=O)N[C@@H]2N=C(c3ccccc3)c3ccccc3N(CC(=O)c3ccccc3C)C2=O)c1`: the ED50 with Rattus norvegicus [5] stood at 0.0083 µmol/kg; in the experiment on Canis familiaris [8] it was 1.9 µmol/kg; with Canis familiaris [9], 0.026 µmol/kg. The inhibition in vivo at 1 µmol/kg in the experiment with Canis familiaris [6] stood at 26%. The compound also registered an Inhibition with Canis familiaris [7] of 72%. Further, the Ratio in experiment [2] came to 1330.
`CCN(CC)c1cccc(NC(=O)N[C@@H]2N=C(c3ccccc3)c3ccccc3N(CC(=O)C(C)(C)C)C2=O)c1` showed an Inhibition in the experiment with Rattus norvegicus [1] of 82%. For the same compound, the Ratio in [2] was determined as 3990. The IC50 in [3] was determined as 0.14 nM; in experiment [4] it was 558 nM.
Turning to `CN(C)c1cccc(NC(=O)N[C@@H]2N=C(c3ccccc3)c3ccccc3N(CC(=O)C(C)(C)C)C2=O)c1`, the Inhibition came to 65% in the experiment on Rattus norvegicus [1] and 99% in the experiment with Canis familiaris [7]. For the same compound, the Ratio in experiment [2] came out at 423. Further, the IC50 in experiment [3] is 0.21 nM; in [4], 89 nM. In the experiment on Rattus norvegicus [10], this compound came in with a 50% effective dose (ED50) of 0.012 µmol/kg.
In turn, `CCN(CC)c1cccc(NC(=O)N[C@@H]2N=C(c3ccccn3)c3ccccc3N(CC(=O)C(C)(C)C)C2=O)c1` registered an Inhibition in the experiment with Rattus norvegicus [1] of 74%. Moreover, the Ratio in [2] was determined as 2740. Besides, the IC50 in [3] was 0.11 nM; in experiment [4], 301 nM.
As for `Cc1cccc(NC(=O)N[C@@H]2N=C(c3ccccc3)c3ccccc3N(CC(=O)C(C)(C)C)C2=O)c1`, the Inhibition was determined as 53% in the experiment with Canis familiaris [7] and 77% in the experiment on Rattus norvegicus [11]. Also, the Ratio in experiment [2] was 213. Besides, the figures for the IC50 in [3] and in experiment [4] were 0.52 nM and 111 nM, respectively.
As for `CN(C)c1cccc(NC(=O)N[C@H]2N=C(c3ccccn3)c3ccccc3N(CC(=O)C(C)(C)C)C2=O)c1`, the Ratio in experiment [2] is 454. In addition, the results for the half-maximal inhibitory concentration (IC50) in [3] and in [4] were 1.26 nM and 572 nM, respectively.
Regarding `CC(C)(C)C(=O)CN1C(=O)[C@H](NC(=O)Nc2cccc(N3CCCC3)c2)N=C(c2ccccn2)c2ccccc21`, in the experiment on Rattus norvegicus [1], the Inhibition came out at 75%. Further, the Ratio in [2] is 2300. Further, the IC50 in experiment [3] was 0.11 nM; in experiment [4], 253 nM.
The matching figures for `CC(C)(C)C(=O)CN1C(=O)C(NC(=O)Nc2cccc(C#N)c2)N=C(c2ccccc2)c2ccccc21` (configuration not stated): 65%, 542, 1.29 nM and 700 nM.
Consider `CC(C)(C)C(=O)CN1C(=O)[C@H](NC(=O)Nc2cccc(N3CCCCC3)c2)N=C(c2ccccn2)c2ccccc21`, for which, in the experiment on Rattus norvegicus [1], the Inhibition is reported as 55%. In addition, the Ratio in [2] came out at 1120. In addition, the IC50 in experiment [3] stood at 0.84 nM; in experiment [4], 944 nM.
On to `CC(C)(C)C(=O)CN1C(=O)C(NC(=O)Nc2cccc([N+](=O)[O-])c2)N=C(c2ccccc2)c2ccccc21` (configuration not stated), for which the Inhibition with Rattus norvegicus [1] was 76%. Also, the Ratio in experiment [2] was found to be 3680. The IC50 worked out at 0.16 nM in experiment [3] and 589 nM in experiment [4].
Compound `CNc1cccc(NC(=O)N[C@@H]2N=C(c3ccccc3)c3ccccc3N(CC(=O)C(C)(C)C)C2=O)c1` returned an Inhibition in the experiment with Rattus norvegicus [1] of 80%. Also, in [2], the Ratio was 1090.
With `Cc1cccc(NC(=O)N[C@@H]2N=C(c3ccccn3)c3ccccc3N(CC(=O)C(C)(C)C)C2=O)c1`, the Inhibition in the experiment with Rattus norvegicus [1] stood at 78%; in the experiment on Canis familiaris [7], 97%; in the experiment on Canis familiaris [12], 7%. Also, the Ratio in experiment [2] is 1070. This compound yielded an IC50 in [4] of 470 nM.
In turn, `CC(C)(C)C(=O)CN1C(=O)[C@H](NC(=O)Nc2cccc(N)c2)N=C(c2ccccn2)c2ccccc21` came in with an Inhibition in the experiment on Rattus norvegicus [1] of 62%. Further, the Ratio in experiment [2] came to 4230. Further, the IC50 in experiment [3] was 0.43 nM; in [4], 1820 nM.
On to `CNc1cccc(NC(=O)N[C@@H]2N=C(c3ccccn3)c3ccccc3N(CC(=O)C(C)(C)C)C2=O)c1` [NETAZEPIDE], for which the Inhibition with Canis familiaris [13] is on record as 100%; in the experiment on Rattus norvegicus [1], 87%; with Canis familiaris [14], 65%. In addition, the ED50 in the experiment on Canis familiaris [8] stood at 0.021 µmol/kg; with Canis familiaris [9], 0.018 µmol/kg; in the experiment on Rattus norvegicus [10], 0.008 µmol/kg. Besides, in [2], the Ratio came to 5020.
Regarding `CC(C)(C)C(=O)CN1C(=O)[C@H](NC(=O)Nc2cccc(N)c2)N=C(c2ccccc2)c2ccccc21`, the Inhibition in the experiment on Rattus norvegicus [1] was 75%. Besides, the Ratio in experiment [2] came to 1910.
As for `CN(C)c1cccc(NC(=O)N[C@@H]2N=C(c3ccccn3)c3ccccc3N(CC(=O)C(C)(C)C)C2=O)c1`, the Inhibition is on record as 98% in the experiment on Canis familiaris [13], 77% in the experiment on Canis familiaris [14] and 65% in the experiment with Rattus norvegicus [11]. The Ratio in experiment [2] stood at 565. Also, the ED50 came to 0.014 µmol/kg in the experiment on Canis familiaris [9] and 0.011 µmol/kg in the experiment with Rattus norvegicus [10].
